The record followed here is ChEMBL document CHEMBL4321816, “Identification of 2,6-Disubstituted 3H-Imidazo[4,5-b]pyridines as Therapeutic Agents for Dysferlinopathies through Phenotypic Screening on Patient-Derived Induced Pluripotent Stem Cells” (J Med Chem, 2019).

Converted amounts (≈) assume the structure as drawn. The source made the active and inactive calls. No cut-off for these calls is given here.

Data set [1] in a line: (§1) Anti-dysferlinopathy activity in human dermal myocytes derived from dysferlinopathy patient dermal fibroblast iPSC harboring dysferlin c.2997 G > T (p. W999C)/c.1958G deletion mutant assessed as increase in dysferlin expression incubated for 24 hrs by immunostaining assay. It is filed as functional. The method, boiled down: (§2)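 iPSCs from a dysferlinopathy patient's dermal fibroblasts carrying a stably transfected Tet-MyoD1 vector. Differentiated to myocytes by doxycycline (1 µg/mL) MyoD induction, then treated on day 7 for 24 h at 0.003–10 µM (0.1% DMSO final). Fixed, immunostained for dysferlin and MHC, and imaged. Read-out: 488 nm intensity in the dysferlin/MHC double-positive area. EC150 is the concentration giving 50% increase over median DMSO wells, from a 4-parameter logistic fit.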

For the next data set, the species on record is Sus scrofa. In words: Competitive inhibition of porcine tubulin alpha/beta at 10 to 100 uM preincubated 30 mins followed by addition of N-(2-(3-(But-3-yn-1-yl)-3H-diazirin-3-yl)ethyl)-5-(2-(phenoxymethyl)-3H-imidazo[4,5-b]pyridin-6-yl)thiophene-3-carboxamide and measured after 15 mins by SDS-PAGE based fluorescence assay. A digest of the protocol:
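Porcine brain tubulin at 25 µg/mL in HEPES isotonic buffer (pH 7.4) pre-incubated 30 min at room temperature with DMSO or compound (1–10 mM DMSO stocks). […] Labeled tubulin was tagged with TAMRA-azide by click reaction, run on SDS-PAGE and scanned for fluorescence, with Coomassie staining for total tubulin.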

The nature of data set [2]: Aqueous solubility in pH 6.8 by HPLC analysis. It is filed as physicochemical. Conditions: buffer. The method, boiled down: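 Compound added from DMSO solution to aqueous buffer at pH 6.8 and incubated. Precipitate removed by filtration. Dissolved compound in the filtrate quantified by plate reader or HPLC.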
Another data set is filed under the species Homo sapiens. Described as §1. It counts as functional. A digest of the protocol: as §2
Data set [3] is described as follows: Permeability of compound in pH 7.4 in PRISMA HT buffer at 10 umol/L incubated for 3 hrs by LC/MS/MS based PAMPA assay. It counts as ADME. Conditions: read-out: permeability. A digest of the protocol:
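PAMPA: donor wells held PRISMA HT buffer (pH 7.4) with 10 µmol/L compound, and the acceptor filter was coated with GIT-0 lipid over sink buffer. Incubated 3 h at room temperature, then compound in donor and acceptor wells measured by LC/MS/MS.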

A further data set concerns HepG2. Description: Cytotoxicity against human HepG2 cells assessed as reduction in cell viability after 24 hrs by Cell Titer Glo assay. It counts as cell-based. Conditions: HepG2, 24 h. A digest of the protocol: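 HepG2 cells in DMEM high glucose with 10% FBS were seeded at 5000 cells/well and grown ~24 h. Compounds were then added for 24 h at 37 °C/5% CO2, and viability read by CellTiter-Glo luminescence. Controls were DMSO wells and medium-only wells. IC50 was taken from a sigmoidal fit of % inhibition.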

Consider `Fc1ccc(OCc2nc3cc(-c4cccs4)cnc3[nH]2)cc1`, for which the EC150 in data set [1] came out at 0.067 µM. Regarding `CC(=O)O[C@H]1C(=O)[C@@]2(C)[C@H]([C@H](OC(=O)c3ccccc3)[C@]3(O)C[C@H](OC(=O)[C@H](O)[C@@H](NC(=O)c4ccccc4)c4ccccc4)C(C)=C1C3(C)C)[C@]1(OC(C)=O)CO[C@@H]1C[C@@H]2O`, in the data set listed under Sus scrofa, the inhibition result was “inactive”. Regarding `FC(F)(F)c1ccc(CCc2nc3cc(-c4ccco4)cnc3[nH]2)cc1`, in data set [1], the EC150 is greater than 10 µM. For `Fc1ccc(CCc2nc3cc(-c4ccco4)cnc3[nH]2)cc1`, the EC150 in data set [1] came to 1 µM. The same measure, in the same setting: as for `C#CCCC1(CCNC(=O)c2csc(-c3cnc4[nH]c(COc5ccccc5)nc4c3)c2)N=N1`, the figure is 0.37 µM; as for `COc1ccc(CCc2nc3cc(-c4ccco4)cnc3[nH]2)cc1`, greater than 10 µM.

For `COc1cc2c(c(OC)c1OC)-c1ccc(OC)c(=O)cc1[C@@H](NC(C)=O)CC2`, the inhibition result in the data set filed under Sus scrofa was “Active”. With `Clc1ccc(CCc2nc3cc(-c4ccco4)cnc3[nH]2)cc1`, the EC150 in data set [1] stood at 4.3 µM. For the compound `Fc1ccc(CCc2nc3cc(-c4cccs4)cnc3o2)cc1`, in data set [1], the EC150 was greater than 10 µM. For the compound `c1ccc(OCc2nc3cc(-c4cccs4)cnc3[nH]2)cc1`, in the data set listed under Sus scrofa, the inhibition result is “Active”. In addition, the EC150 in data set [1] was determined as 0.039 µM. Regarding `COCCOCCNC(=O)c1csc(-c2cnc3[nH]c(COc4ccccc4)nc3c2)c1`, the EC150 in data set [1] is 0.4 µM. On the same count and under the same terms, as for `c1ccc(-c2nc3cc(-c4ccco4)cnc3[nH]2)cc1`, the figure is greater than 10 µM; as for `Fc1ccc(CCc2nc3cc(-c4cccs4)ccc3[nH]2)cc1`, greater than 10 µM. Turning to `Cc1ccc(CCc2nc3cc(-c4ccco4)cnc3[nH]2)cc1`, the EC150 in data set [1] is greater than 10 µM. With `Cc1nc2[nH]c(CCc3ccc(F)cc3)nc2cc1-c1cccs1`, in data set [1], the EC150 is greater than 10 µM. Take `Clc1ccccc1CCc1nc2cc(-c3ccco3)cnc2[nH]1`: the EC150 in data set [1] is greater than 10 µM. For the compound `CNC(=O)c1csc(-c2cnc3[nH]c(COc4ccccc4)nc3c2)c1`, the EC150 in data set [1] stood at 0.11 µM. In the case of `Fc1ccc(CCc2nc3cc(-c4cccs4)cnc3[nH]2)cc1`, in data set [1], the EC150 is 0.15 µM. Regarding `COC(=O)Nc1nc2cc(C(=O)c3cccs3)ccc2[nH]1` [NOCODAZOLE], in the data set filed under Sus scrofa, the inhibition result is “Active”. In addition, the EC150 in data set [1] was 1 µM. In the case of `Cc1ccc(-c2cnc3[nH]c(CCc4ccc(F)cc4)nc3c2)s1`, the EC150 in data set [1] was 6.3 µM. Same read-out and setting: in the case of `CNC(=O)c1ccsc1-c1cnc2[nH]c(COc3ccccc3)nc2c1` it was greater than 10 µM. Still for that read-out and setting: as for `N#Cc1ccc(CCc2nc3cc(-c4ccco4)cnc3[nH]2)cc1`, the figure is greater than 10 µM; as for `Cc1c(-c2cccs2)cnc2[nH]c(CCc3ccc(F)cc3)nc12`, 0.37 µM. As for `CC[C@]1(O)C[C@@H]2CN(CCc3c([nH]c4ccccc34)[C@@](C(=O)OC)(c3cc4c(cc3OC)N(C)[C@H]3[C@@](O)(C(=O)OC)[C@H](OC(C)=O)[C@]5(CC)C=CCN6CC[C@]43[C@@H]65)C2)C1` [VINBLASTINE], the inhibition result in the data set filed under Sus scrofa is “inactive”. In addition, in data set [1], the EC150 was found to be 0.074 µM.

With `CC(C)c1ccsc1-c1cnc2[nH]c(COc3ccccc3)nc2c1`, in data set [1], the EC150 was found to be 0.012 µM.

As for `Fc1ccc(CCc2nc3cc(-c4ccccc4)cnc3[nH]2)cc1`, the EC150 in data set [1] came to 1.3 µM.

As to `Cc1csc(-c2cnc3[nH]c(CCc4ccc(F)cc4)nc3c2)c1`, the EC150 in data set [1] was 1.9 µM. With `Cc1ccsc1-c1cnc2[nH]c(CCc3ccc(F)cc3)nc2c1`, the EC150 in data set [1] turned out to be 0.11 µM. `c1ccc(Cc2nc3cc(-c4ccco4)cnc3[nH]2)cc1`: the EC150 in data set [1] is greater than 10 µM. Still for that read-out and setting: as for `Clc1cccc(CCc2nc3cc(-c4ccco4)cnc3[nH]2)c1`, the figure is greater than 10 µM. `c1ccc(CCc2nc3cc(-c4ccco4)cnc3[nH]2)cc1` displayed a solubility in data set [2] of 6.4 µg/mL (≈ 22.1 µM). In addition, the Activity result in the data set filed under Homo sapiens is “Dose-dependent effect”. The EC150 in data set [1] stood at 5.9 µM. The Papp at 3 h, 10 µM in data set [3] was 33.2 ×10⁻⁶ cm/s. Moreover, the IC50 with HepG2 was greater than 100 µM. With `Fc1ccc(CCc2nc3ncc(-c4cccs4)cc3o2)cc1`, the EC150 in data set [1] was greater than 10 µM.
